TAG inh: inhibitors of triacylglycerol accumulation, primary screen, cell-based, uHTS, fluorescence, H9c2; H9c2 cells, Nile Red lipid (TAG) fluorescence; cells loaded with 200 µM oleic acid; inhibition, % at 12.5 µM; 0.66% of 230,000 active;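 active = pattern-corrected inhibition of lipid staining of at least 50% with the nuclear-stain viability signal not falling by more than 50%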
HGIII-sPLA2 inh: human group III sPLA2 inhibitors, primary screen, biochemical, QFRET, BODIPY PC-A2 liposome substrate; Group 3 secretory phospholipase A2 (Homo sapiens), Q9NZ20; QFRET BODIPY PC-A2 liposome hydrolysis, fluorescence; inhibition, % at 12.2 µM; 0.56% of 370,000 active;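 active = inhibition above mean plus 3 SD of compounds lying within the high and low control bounds, cut at about 19% in these data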
Target sequence (Q9NZ20 whole entry, looked up): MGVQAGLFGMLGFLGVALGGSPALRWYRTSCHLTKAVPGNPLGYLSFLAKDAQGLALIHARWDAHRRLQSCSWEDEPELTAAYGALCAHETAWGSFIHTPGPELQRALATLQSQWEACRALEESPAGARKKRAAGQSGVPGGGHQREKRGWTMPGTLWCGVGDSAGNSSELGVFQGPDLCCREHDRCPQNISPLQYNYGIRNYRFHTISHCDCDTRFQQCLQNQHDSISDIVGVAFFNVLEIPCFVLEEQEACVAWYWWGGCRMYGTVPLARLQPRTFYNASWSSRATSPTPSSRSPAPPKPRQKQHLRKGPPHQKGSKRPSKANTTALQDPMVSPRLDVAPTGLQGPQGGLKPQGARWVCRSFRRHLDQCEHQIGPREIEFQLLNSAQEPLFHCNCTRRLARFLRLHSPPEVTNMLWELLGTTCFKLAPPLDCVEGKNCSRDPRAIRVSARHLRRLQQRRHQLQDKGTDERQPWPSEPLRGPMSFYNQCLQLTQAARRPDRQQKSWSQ
MT1-MMP act inh: blockers of MT1-MMP proenzyme processing, primary screen, HT1080 RFP-PRO-GFP cells, GFP/RFP fluorescence. Matrix metalloproteinase-14 (Homo sapiens), P50281. GFP/RFP ratio fluorescence, overnight; percent of plate control window, DMSO zero. GFP/RFP ratio change, % at 20 µM. 0.061% of 360,000 active. AID 651647, 2012;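 active = GFP/RFP ratio change of at least 30% with cell ATP level not reduced by more than half and red fluorescence within 50% of control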
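Read-out: GFP/RFP fluorescence ratio; Test system: RFP-PRO-GFP reporter HT1080 cells; Compound dosing: single-point 20 µM compound, 1% DMSO; Times: overnight compound exposure at 37 °C.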
Efflux pump inh: inhibitors of Candida efflux pumps in yeast, primary screen, S. cerevisiae, Nile Red, multiplex; S. cerevisiae Candida pump triplex; inhibition, % at 10 µM; 0.44% of 330,000 active; AID 485275, 2010;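 active = plate passing quality check with inhibition over a set limit, or well fluorescence over plate mean plus 4 SD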;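 note: Nile Red retained in pooled yeast measured as flow cytometry median fluorescence; higher means more Nile Red kept so more efflux inhibition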
sPLA2 confirm: human group III sPLA2 inhibitors, confirmation, biochemical, QFRET, triplicate; shares compounds with HGIII-sPLA2 inh; recombinant hGIII-sPLA2, BODIPY PC-A2 QFRET fluorescence; inhibition, % at 12.2 µM; 34% of 2,000 active; AID 743280, 2014;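 active = mean inhibition across triplicates above the hit cutoff set in the earlier primary screen, cut at about 19% in these data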
535nm interf: 535nm fluorescence optical interference, confirmation, artefact control for HGIII-sPLA2 inhibitor project, biochemical, QFRET; inhibition, % at 12.2 µM; BODIPY FL product fluorescence interference; shares compounds with HGIII-sPLA2 inh; 8.5% of 2,000 active;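 active = average inhibition above the solvent-only control mean plus 3 SD, cut at about 6% in these data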
BODIPY interf DR: 535nm fluorescence optical interference, dose response, artefact control for HGIII-sPLA2 inhibitor project, biochemical, QFRET | IC50, µM | 240 tested, under 10 active | BODIPY FL product fluorescence interference, cell-free | AID 743455, 2014 | shares compounds with HGIII-sPLA2 inh;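 active = IC50 at or below 10 µM; inactive = IC50 above 10 µM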
Numbers stand for hits; . = inactive; / = no result given. Only some compounds are listed: those with a hit (about 1.3% of all), similar ones and a draw of the others.

SMILES	TAG inh	HGIII-sPLA2 inh	MT1-MMP act inh	Efflux pump inh	sPLA2 confirm	535nm interf	others
CCC(=O)Nc1c(C(=O)N2CCN(c3ccccn3)CC2)cnn1-c1ccc(Cl)cc1	/	.	.	.	/	/
NC(c1csc(Nc2ncccn2)n1)C1CCCCC1 (configuration not stated)	.	23	.	/	.	.
COc1cc2c(cc1OC)-c1cc(Nc3ccccc3C)nc(=O)n1CC2	/	.	.	.	/	/
O=C(Nc1nccs1)c1cc(-c2ccco2)nc2ccccc12	/	.	.	.	/	/
CCC(=O)N(CC(=O)Nc1sc(C)c(C)c1C(N)=O)C1CCCCC1	/	19	.	.	.	.
C=CCNC(=S)NNc1nc2c(c(=O)[nH]1)C1(CCCCC1)Cc1ccccc1-2	.	25	.	.	29	.	BODIPY interf DR=.
O=C(CNC(=O)c1ccccc1)NCC(=O)OCC(=O)c1ccc(F)cc1	/	.	.	.	/	/
Fc1cccc(-c2n[nH]c(=S)n2-c2ccccc2)c1	/	25	.	.	.	.
CCCCn1c(N)c(N(CC(C)C)C(=O)CSc2ccccc2C)c(=O)[nH]c1=O	.	.	.	.	/	/
N#CC1=C(N)Oc2cc(N)ccc2C1c1ccc(F)cc1F (configuration not stated)	.	.	.	.	/	/
C=CCNC(=S)NNC(=O)c1ccc(C)c(Cl)c1	.	23	.	.	21	.
CCOC(=O)CCCNC(=O)OC1CC2CC1[C@H]1CCCCN1[C@H]2C (some centres not stated)	/	.	/	/	/	/
C=CCNS(=O)(=O)c1ccc(OCC(=O)OC)cc1	/	24	.	.	.	.
Cc1cccc(OCCN2C(=O)C(=O)c3cc(C)ccc32)c1	.	24	.	.	21	.
O=C(Cc1ccccc1)NNC(=S)NC(=O)c1cccs1	.	21	.	.	35	.	BODIPY interf DR=.
CC(C)NC(=O)C(c1ccc(F)cc1)N(C(=O)CCC(=O)Nc1ccccn1)C1CCCC1 (configuration not stated)	/	.	.	.	/	/
CC(C)(C)c1ccc(OCCCCCCN2CCNCC2)cc1	.	23	.	.	.	.
CC(=O)c1ccc(NC(=O)C2(c3ccccc3)CCOCC2)cc1	.	.	.	.	/	/
Clc1ccc(OCCCN2CCCCC2)c(Br)c1	/	22	.	.	.	.
O=C1CCC[C@H]2C[C@H](NCCc3ccncc3)CC[C@]23CCCN13	/	.	/	/	/	/
Cc1ccc(Cn2c(=O)c3c(nc4n3CCCN4Cc3ccccc3)n(C)c2=O)cc1	.	73	.	.	.	.
CC(C)(C)c1csc(NC(=O)c2cccnc2)n1	/	.	.	.	/	/
CCn1c(COc2ccc(C)cc2)nnc1SCc1cccc(C(F)(F)F)c1	/	.	/	/	/	/
O=C(NC1C2CCCC1CN(C1CC1)C2)c1ccc(Cl)cc1 (configuration not stated)	/	20	.	.	.	.
O=C(CCC1CCCC1)Nc1cc(Cl)ccc1N1CCOCC1	.	.	.	.	/	/
SMILES	TAG inh	HGIII-sPLA2 inh	MT1-MMP act inh	Efflux pump inh	sPLA2 confirm	535nm interf	others
Cc1cc(C)cc(NC(=O)Cn2cc3c(n2)CCCCC3)c1	/	/	/	.	/	/
COC(=O)CSc1nnc(-c2n[nH]c3c2CCC3)n1N	/	.	/	/	/	/
COc1ccc(/C=C/C(=O)Nc2ccc(OC)cc2[N+](=O)[O-])cc1	/	.	.	.	/	/
CCCCC(=O)Nc1ccc(C(=O)NNC(=O)c2ccco2)cc1	/	.	.	.	/	/
C/C(=N\NC(=O)CSCc1ccc([N+](=O)[O-])cc1)c1ccccc1O	/	21	.	.	.	.
CCCCSc1nnc(-c2ccc(C)cc2)c2ccccc12	/	24	.	.	.	.

Assay outcomes from PubChem BioAssay.
